The text below walks through data of ChEMBL document CHEMBL1139977, “Synthesis and RET protein kinase inhibitory activity of 3-arylureidobenzylidene-indolin-2-ones” (Bioorg Med Chem Lett, 2007).

The IC50 is the concentration at which inhibition is half-maximal. A higher IC50 goes with a need for much substance.

The source made the active and inactive calls. No cut-off for these calls is given here. Bounds are passed on as bounds.

The nature of test [1]: Antiproliferative activity against RET C634R mutant oncogene-transformed mouse NIH3T3MEN2A after 72 hrs. The class given is functional. An outline of the steps: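 Cells kept at 37 °C in 10% CO2 in DMEM. NIH3T3MEN2A were grown with 5% serum; parental NIH3T3 and NIH3T3H-RAS with 10% calf serum. Compounds were dissolved in DMSO and diluted in medium to 0.5% solvent final.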

A further test concerns NIH3T3MEN2A. Description: Reversion of RET C634R mutant oncogene-transformed morphologic phenotype of mouse NIH3T3MEN2A cells at 10 uM after 72 hrs. The class given is functional, cell-based.
The test system of test [2] is NIH3T3. The test can be described thus: Antiproliferative activity against H-RAS transformed mouse NIH3T3 cells after 72 hrs. The note with it: NIH3T3, 72 h.
Test [3] deals with T1, Proto-oncogene tyrosine-protein kinase receptor Ret (Homo sapiens, UniProt P07949). Description: Inhibition of RET in mouse NIH3T3MEN2A cells up to 3 uM. The class given is cell-based. An outline of the steps: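 NIH3T3MEN2A cells (DMEM with 5% serum, 37 °C, 10% CO2) were exposed to vehicle or a range of concentrations for 24 h, with DMSO at 0.5% final. Whole-cell lysates were Western blotted for Ret autophosphorylation with anti-pTyr (4G10) and anti-pRet-Tyr1062 antibodies, and Ret protein expression was also probed.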
T1 sequence (P07949 whole entry): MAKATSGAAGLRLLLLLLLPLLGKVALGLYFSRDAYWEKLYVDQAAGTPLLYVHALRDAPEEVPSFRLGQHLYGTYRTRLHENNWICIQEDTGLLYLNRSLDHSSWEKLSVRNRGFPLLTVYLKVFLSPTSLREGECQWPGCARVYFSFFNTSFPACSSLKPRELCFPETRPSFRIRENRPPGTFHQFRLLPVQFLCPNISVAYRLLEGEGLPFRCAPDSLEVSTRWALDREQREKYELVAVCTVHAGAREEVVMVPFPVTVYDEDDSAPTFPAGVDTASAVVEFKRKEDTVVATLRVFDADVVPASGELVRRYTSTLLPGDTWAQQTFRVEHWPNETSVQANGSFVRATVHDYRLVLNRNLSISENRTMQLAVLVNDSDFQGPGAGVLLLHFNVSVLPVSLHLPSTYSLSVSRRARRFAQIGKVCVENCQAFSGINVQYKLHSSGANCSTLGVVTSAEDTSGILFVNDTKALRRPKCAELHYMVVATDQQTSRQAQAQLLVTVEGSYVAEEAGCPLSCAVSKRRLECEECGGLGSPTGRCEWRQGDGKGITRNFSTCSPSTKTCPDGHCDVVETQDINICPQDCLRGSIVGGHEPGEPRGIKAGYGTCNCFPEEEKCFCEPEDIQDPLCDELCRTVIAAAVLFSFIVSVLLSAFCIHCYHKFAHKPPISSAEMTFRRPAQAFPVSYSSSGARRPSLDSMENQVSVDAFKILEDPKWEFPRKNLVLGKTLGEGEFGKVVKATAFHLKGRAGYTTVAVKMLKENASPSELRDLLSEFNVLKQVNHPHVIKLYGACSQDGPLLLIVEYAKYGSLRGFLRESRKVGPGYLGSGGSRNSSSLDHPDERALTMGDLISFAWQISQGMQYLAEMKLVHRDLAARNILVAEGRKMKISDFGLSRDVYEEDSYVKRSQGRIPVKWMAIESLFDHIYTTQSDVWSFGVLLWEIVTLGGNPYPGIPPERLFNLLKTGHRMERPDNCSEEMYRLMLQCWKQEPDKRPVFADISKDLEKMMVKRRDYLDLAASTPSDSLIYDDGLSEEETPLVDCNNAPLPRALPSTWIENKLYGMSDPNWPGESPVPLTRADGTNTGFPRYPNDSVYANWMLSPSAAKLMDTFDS

For test [4], the system named is NIH3T3. Description: Antiproliferative activity against mouse NIH3T3 after 72 hrs. The note with it: NIH3T3, 72 h.
The target in test [5] is T1, Proto-oncogene tyrosine-protein kinase receptor Ret. The test can be described thus: Inhibition of RET in mouse NIH3T3MEN2A cells. The class given is cell-based.

`COc1cc2c(cc1OC)/C(=C\c1ccc(NC(=O)Nc3ccc(F)cc3)cc1)C(=O)N2` showed an IC50 in test [1] of 6.1 µM. In the test on NIH3T3MEN2A, the result was inactive.
On to `COc1cc2c(cc1OC)N(C)C(=O)/C2=C/c1ccc(NC(=O)Nc2ccccc2)cc1`, for which the values for the IC50 (in test [1]; with NIH3T3 [2]; in the test with NIH3T3 [4]) were 4.1 µM, 5.4 µM and 6.6 µM, respectively. Moreover, the result in test [3] was inactive. The result with NIH3T3MEN2A was Active.
For the molecule `COc1cc2c(cc1OC)/C(=C\c1ccc(NC(=O)Nc3ccc4c(c3)OCO4)cc1)C(=O)N2`, in test [1], the IC50 stood at 19.4 µM. In addition, the outcome in the test on NIH3T3MEN2A was inactive.
On the same counts, the results for `O=C(Nc1ccccc1)Nc1ccc(/C=C2/C(=O)Nc3ccccc32)cc1` are 10 µM and “inactive”.
In the case of `COc1cc2c(cc1OC)/C(=C\c1ccc(NC(=O)Nc3ccncc3)cc1)C(=O)N2`, in test [1], the midpoint of inhibition, the IC50, lay at 4.7 µM. Also, the outcome in the test on NIH3T3MEN2A was inactive.
The matching figures for `O=C(Nc1ccccc1)Nc1ccc(/C=C2\C(=O)Nc3ccc(Cl)cc32)cc1`: > 40 µM and “inactive”.
The matching figures for `O=C(Nc1ccccc1)Nc1ccc(/C=C2\C(=O)N(O)c3ccccc32)cc1`: 7.5 µM and “inactive”.
Take `COc1ccc(NC(=O)Nc2ccc(/C=C3/C(=O)Nc4cc(OC)c(OC)cc43)cc2)cc1`: the IC50 in test [1] came out at 3.6 µM; in the test with NIH3T3 [2] it was 12.3 µM; with NIH3T3 [4], 14.7 µM. Also, the outcome in the test on NIH3T3MEN2A was Active.
Molecule `COc1cc2c(cc1OC)/C(=C\c1ccc(C(=O)Nc3ccccc3)cc1)C(=O)N2` registered an IC50 in test [1] of 12.2 µM. Moreover, the outcome with NIH3T3MEN2A was inactive.
The matching figures for `COc1cc2c(cc1OC)C(Cc1ccc(NC(=O)Nc3ccccc3)cc1)C(=O)N2` (stereo unspecified): 21.5 µM and “inactive”.
Take `COc1cc2c(cc1OC)/C(=C\c1ccc(NC(=O)N3CCN(C)CC3)cc1)C(=O)N2`: the results for the IC50 in test [1] and in test [5] were 15.8 µM and > 3 µM, respectively. Also, in the test with NIH3T3MEN2A, the outcome was Active.
As for `COc1cc2c(cc1OC)/C(=C\c1ccc(O)cc1)C(=O)N2`, the IC50 in test [1] came out at 3.6 µM; with NIH3T3 [2], 19.7 µM; in test [5], 0.17 µM; in the test with NIH3T3 [4], 16.3 µM. Besides, the result with NIH3T3MEN2A was Active.
In the case of `COc1cc2c(cc1OC)/C(=C\c1ccc(NC(=O)Nc3ccccc3)cc1)C(=O)N2`, the IC50 in test [1] turned out to be 4.6 µM; in the test on NIH3T3 [2], 8.7 µM; with NIH3T3 [4], 14 µM. In the test with NIH3T3MEN2A, the outcome was Active.
In the case of `COc1cc2c(cc1OC)/C(=C\c1ccc(NC(=O)Nc3ccc(N(C)C)cc3)cc1)C(=O)N2`, the IC50 in test [1] is > 40 µM. For the same molecule, in the test on NIH3T3MEN2A, the outcome was inactive.
The matching figures for `O=C(Nc1ccccc1)Nc1ccc(/C=C2\C(=O)Nc3ccccc32)cc1`: > 40 µM and “inactive”.
